Structures are written as SMILES.

The target in experiment [1] is Epidermal growth factor receptor (Homo sapiens) (UniProt P00533). Description: Inhibition of EGFR at 10 uM.
The target in experiment [2] is Fibroblast growth factor receptor 1 (Homo sapiens) (UniProt P11362). Description: Inhibition of FGFR1 at 10 uM.
Experiment [3] concerns the target T1, Vascular endothelial growth factor receptor 2 (Homo sapiens, UniProt P35968). Description: Inhibition of VEGF-induced phosphorylation of VEGFR2 by cell-based ELISA.
Experiment [4] is described as follows: Inhibition of PKA at 10 uM.
The target of experiment [5] is Receptor-type tyrosine-protein kinase FLT3 (Homo sapiens) (UniProt P36888). Description: Inhibition of Flt3 at 10 uM.
Experiment [6] addresses Insulin receptor (Homo sapiens) (UniProt P06213). Description: Inhibition of IR at 10 uM.
Experiment [7] deals with Receptor tyrosine-protein kinase erbB-2 (Homo sapiens) (UniProt P04626). In words: Inhibition of ErbB2 at 10 uM.
Experiment [8] addresses T1, Vascular endothelial growth factor receptor 2. In words: Inhibition of VEGFR2 by HTRF assay in presence of 2 uM ATP. In outline: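 HTRF kinase assay with KDR enzyme (3–4 ng) and biotinylated pGAT substrate. ATP added to start, 45 min at RT. Stopped with EDTA/KF buffer plus Eu-cryptate anti-phosphotyrosine antibody, 2 h RT, then HTRF read. IC50 from 10-point log concentration curves, mean of at least two duplicate runs.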

The target in experiment [9] is Vascular endothelial growth factor receptor 1 (Homo sapiens, UniProt P17948). Description: Inhibition of VEGFR1 by HTRF assay.
The target of experiment [10] is Proto-oncogene tyrosine-protein kinase Src (Homo sapiens) (UniProt P12931). In words: Inhibition of Src at 10 uM.
Experiment [11] addresses Cyclin-dependent kinase 2 (Homo sapiens) (UniProt P24941). In words: Inhibition of Cdk2 at 10 uM.
Experiment [12] addresses Macrophage-stimulating protein receptor (Homo sapiens) (UniProt Q04912). In words: Inhibition of Ron at 10 uM.
Experiment [13] deals with Hepatocyte growth factor receptor (Homo sapiens) (UniProt P08581). In words: Inhibition of c-Met at 10 uM.
The target in experiment [14] is Glycogen synthase kinase-3 beta (Homo sapiens) (UniProt P49841). Description: Inhibition of GSK3-beta at 10 uM.
For experiment [15], the target named is Cyclin-dependent kinase 1 (Homo sapiens) (UniProt P06493). In words: Inhibition of Cdk1 at 10 uM.
For experiment [16], the target named is Insulin-like growth factor 1 receptor (Homo sapiens) (UniProt P08069). Description: Inhibition of IGF1R at 10 uM.
Experiment [17] has as its target Bcr/Abl fusion protein (Homo sapiens) (UniProt P00519+P11274). In words: Inhibition of Bcr-Abl at 10 uM. Type of experiment: protein assay.
Experiment [18] addresses T2, Aurora kinase A (Homo sapiens) (UniProt O14965).
T2 sequence (whole entry): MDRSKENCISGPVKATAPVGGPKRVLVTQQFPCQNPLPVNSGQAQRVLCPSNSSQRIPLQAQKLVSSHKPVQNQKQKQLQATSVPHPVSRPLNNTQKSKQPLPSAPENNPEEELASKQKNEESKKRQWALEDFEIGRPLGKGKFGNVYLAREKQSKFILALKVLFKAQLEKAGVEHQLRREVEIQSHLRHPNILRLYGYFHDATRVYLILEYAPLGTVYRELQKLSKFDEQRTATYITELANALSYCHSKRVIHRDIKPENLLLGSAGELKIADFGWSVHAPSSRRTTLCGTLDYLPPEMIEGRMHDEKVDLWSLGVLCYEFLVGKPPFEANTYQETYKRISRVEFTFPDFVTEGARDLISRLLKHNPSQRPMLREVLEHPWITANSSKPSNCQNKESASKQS
In words: Inhibition of Aurora A at 10 uM.

The target in experiment [19] is Aurora kinase B (Homo sapiens) (UniProt Q96GD4). In words: Inhibition of Aurora B at 10 uM.
Experiment [20] can be described thus: Inhibition of Bcr-Abl T315 mutant at 10 uM.
The target in experiment [21] is Serine/threonine-protein kinase PLK1 (Homo sapiens) (UniProt P53350). Description: Inhibition of Plk1 at 10 uM.
Sequence of Serine/threonine-protein kinase PLK1 (Homo sapiens) (P53350 whole entry): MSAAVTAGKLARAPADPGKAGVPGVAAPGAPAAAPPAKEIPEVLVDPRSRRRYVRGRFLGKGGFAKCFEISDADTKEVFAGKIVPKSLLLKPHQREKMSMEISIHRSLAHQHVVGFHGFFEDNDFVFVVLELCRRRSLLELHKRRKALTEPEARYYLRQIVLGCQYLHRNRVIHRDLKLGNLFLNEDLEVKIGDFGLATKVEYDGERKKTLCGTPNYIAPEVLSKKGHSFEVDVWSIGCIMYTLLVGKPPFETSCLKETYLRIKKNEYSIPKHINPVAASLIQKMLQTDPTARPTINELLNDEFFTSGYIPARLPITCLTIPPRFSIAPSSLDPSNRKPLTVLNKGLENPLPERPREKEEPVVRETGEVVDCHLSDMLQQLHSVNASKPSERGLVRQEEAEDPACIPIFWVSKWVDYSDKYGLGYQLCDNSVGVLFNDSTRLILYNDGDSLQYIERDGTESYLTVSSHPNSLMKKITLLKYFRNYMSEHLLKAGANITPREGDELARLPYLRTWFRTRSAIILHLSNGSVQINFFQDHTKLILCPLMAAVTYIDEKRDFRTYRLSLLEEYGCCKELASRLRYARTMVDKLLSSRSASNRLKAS

T1 sequence (P35968 whole entry): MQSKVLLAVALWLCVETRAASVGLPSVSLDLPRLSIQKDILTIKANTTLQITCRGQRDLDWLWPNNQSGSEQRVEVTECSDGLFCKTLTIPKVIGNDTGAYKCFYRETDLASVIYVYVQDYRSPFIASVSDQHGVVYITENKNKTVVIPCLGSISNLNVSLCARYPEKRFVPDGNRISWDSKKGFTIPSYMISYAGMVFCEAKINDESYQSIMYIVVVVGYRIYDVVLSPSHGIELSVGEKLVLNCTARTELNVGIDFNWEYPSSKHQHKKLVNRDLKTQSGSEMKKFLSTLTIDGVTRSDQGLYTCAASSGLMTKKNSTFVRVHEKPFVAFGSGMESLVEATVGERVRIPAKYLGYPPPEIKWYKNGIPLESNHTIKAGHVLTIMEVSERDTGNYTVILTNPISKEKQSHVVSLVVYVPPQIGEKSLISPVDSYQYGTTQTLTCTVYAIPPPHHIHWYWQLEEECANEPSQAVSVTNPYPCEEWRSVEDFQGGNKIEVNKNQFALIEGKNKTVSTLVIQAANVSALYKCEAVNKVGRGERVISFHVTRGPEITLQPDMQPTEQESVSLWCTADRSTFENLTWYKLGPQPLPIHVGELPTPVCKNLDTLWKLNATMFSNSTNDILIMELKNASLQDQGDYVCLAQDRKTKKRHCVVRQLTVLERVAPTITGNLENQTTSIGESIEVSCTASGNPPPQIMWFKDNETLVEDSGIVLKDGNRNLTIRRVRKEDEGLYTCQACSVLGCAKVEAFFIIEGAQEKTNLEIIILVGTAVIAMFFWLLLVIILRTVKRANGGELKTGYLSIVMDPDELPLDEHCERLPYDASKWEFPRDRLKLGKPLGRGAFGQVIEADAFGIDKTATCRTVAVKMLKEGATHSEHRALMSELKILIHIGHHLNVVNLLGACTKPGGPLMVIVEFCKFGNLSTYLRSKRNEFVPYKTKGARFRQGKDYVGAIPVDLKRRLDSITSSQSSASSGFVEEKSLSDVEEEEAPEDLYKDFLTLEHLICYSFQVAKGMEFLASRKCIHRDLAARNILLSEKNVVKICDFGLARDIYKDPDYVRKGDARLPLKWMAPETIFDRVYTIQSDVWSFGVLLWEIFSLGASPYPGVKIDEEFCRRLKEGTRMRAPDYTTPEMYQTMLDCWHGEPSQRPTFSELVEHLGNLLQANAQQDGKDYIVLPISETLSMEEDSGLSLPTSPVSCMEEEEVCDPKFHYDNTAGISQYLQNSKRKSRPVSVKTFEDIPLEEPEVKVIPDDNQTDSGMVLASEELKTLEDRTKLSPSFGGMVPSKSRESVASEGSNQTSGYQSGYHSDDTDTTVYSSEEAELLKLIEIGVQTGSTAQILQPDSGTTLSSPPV
Sequence of Epidermal growth factor receptor (Homo sapiens) (P00533 whole entry): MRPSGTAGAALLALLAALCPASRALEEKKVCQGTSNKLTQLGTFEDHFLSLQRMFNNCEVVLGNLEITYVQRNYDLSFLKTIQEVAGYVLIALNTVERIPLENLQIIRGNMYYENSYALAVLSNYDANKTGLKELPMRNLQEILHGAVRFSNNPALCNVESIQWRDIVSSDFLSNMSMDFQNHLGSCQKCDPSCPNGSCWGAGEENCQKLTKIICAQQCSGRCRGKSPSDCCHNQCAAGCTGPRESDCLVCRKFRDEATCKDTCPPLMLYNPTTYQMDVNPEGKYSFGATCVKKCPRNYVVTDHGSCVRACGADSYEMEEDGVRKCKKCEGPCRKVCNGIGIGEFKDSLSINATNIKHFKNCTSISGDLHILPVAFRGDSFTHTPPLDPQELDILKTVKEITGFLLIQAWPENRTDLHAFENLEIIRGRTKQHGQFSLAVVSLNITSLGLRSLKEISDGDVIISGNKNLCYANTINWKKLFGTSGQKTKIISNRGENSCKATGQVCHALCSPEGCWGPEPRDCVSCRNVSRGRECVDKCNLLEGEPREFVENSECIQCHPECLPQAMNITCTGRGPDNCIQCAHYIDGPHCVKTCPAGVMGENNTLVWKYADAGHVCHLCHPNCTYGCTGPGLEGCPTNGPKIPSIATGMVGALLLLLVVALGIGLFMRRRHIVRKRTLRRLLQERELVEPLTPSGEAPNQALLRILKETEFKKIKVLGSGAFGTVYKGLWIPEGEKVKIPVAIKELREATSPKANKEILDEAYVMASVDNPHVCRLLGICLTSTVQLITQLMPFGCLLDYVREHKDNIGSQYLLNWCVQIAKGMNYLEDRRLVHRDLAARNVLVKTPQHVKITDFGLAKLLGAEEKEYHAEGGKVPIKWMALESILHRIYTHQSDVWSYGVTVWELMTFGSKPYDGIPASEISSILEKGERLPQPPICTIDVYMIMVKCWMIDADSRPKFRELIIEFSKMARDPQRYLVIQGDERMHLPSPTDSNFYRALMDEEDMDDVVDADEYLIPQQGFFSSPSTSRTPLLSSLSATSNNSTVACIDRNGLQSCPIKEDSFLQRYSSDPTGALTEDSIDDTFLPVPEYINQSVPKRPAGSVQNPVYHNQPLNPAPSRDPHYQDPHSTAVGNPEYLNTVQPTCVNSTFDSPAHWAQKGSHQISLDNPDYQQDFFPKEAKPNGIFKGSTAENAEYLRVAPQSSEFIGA
Sequence of Proto-oncogene tyrosine-protein kinase Src (Homo sapiens) (P12931 2-536 limits assumed): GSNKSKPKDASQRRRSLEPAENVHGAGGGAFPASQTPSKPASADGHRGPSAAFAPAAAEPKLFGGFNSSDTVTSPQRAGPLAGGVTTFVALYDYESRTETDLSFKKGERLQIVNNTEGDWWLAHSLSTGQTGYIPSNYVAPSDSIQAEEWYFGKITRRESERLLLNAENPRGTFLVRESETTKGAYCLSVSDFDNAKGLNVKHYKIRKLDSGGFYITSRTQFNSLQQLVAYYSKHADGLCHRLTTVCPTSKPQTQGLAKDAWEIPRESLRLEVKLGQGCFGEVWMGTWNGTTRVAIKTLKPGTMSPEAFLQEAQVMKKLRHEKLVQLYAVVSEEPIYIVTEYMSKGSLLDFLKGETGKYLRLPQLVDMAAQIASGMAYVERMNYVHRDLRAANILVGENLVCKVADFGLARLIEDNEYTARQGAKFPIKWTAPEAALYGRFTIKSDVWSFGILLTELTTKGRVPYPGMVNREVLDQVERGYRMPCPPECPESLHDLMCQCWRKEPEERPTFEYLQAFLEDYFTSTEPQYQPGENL
Sequence of Receptor tyrosine-protein kinase erbB-2 (Homo sapiens) (P04626 whole entry): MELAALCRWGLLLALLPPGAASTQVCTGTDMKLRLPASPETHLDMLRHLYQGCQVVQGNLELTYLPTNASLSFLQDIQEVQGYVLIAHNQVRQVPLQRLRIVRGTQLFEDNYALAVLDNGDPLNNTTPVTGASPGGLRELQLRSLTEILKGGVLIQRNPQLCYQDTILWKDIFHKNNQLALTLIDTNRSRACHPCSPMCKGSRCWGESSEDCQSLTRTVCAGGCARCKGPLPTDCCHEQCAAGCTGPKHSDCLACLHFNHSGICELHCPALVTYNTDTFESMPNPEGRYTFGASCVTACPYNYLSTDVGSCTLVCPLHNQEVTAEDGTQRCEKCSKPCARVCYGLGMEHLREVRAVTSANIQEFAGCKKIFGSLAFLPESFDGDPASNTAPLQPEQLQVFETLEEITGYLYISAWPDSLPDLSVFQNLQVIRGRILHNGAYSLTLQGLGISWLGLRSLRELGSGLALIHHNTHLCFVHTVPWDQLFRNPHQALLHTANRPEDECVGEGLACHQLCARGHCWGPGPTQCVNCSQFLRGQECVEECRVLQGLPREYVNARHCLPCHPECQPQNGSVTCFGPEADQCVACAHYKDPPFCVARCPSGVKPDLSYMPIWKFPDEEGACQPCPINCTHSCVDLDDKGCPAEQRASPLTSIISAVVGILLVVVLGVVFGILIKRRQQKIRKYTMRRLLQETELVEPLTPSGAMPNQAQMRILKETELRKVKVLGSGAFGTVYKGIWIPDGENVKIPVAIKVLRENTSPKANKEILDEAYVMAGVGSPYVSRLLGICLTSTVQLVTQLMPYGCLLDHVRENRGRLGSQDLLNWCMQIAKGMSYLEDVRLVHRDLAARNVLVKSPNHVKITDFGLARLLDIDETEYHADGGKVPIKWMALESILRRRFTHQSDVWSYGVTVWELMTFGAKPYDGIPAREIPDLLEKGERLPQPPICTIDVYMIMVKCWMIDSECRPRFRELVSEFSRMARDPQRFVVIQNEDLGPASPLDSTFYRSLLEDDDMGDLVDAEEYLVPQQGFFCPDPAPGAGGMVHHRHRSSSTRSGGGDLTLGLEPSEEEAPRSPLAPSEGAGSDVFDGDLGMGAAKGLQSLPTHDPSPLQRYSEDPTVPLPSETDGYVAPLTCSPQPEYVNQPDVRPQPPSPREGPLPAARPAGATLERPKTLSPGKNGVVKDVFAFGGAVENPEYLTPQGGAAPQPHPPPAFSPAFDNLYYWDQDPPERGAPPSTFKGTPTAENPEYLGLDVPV

In the case of `CC(C)(C)c1ccc(-n2cc(-c3ccccc3NCc3ccncc3)nn2)cc1`, the inhibition in [1], in experiment [2], in [4], in [5], in [6] and in [7] was below 30% in each case. Besides, the inhibition in [10], in [11], in [12], in experiment [13], in [14] and in experiment [15] was below 30% in each case. The inhibition in [16], in [17], in experiment [18], in [19], in experiment [20] and in experiment [21] was below 30% in each case. Moreover, the 50% inhibitory concentration (IC50) in experiment [3] worked out at 1.63 µM; in [8] it was 0.61 µM; in [9], 0.53 µM.
For `Clc1cccc(-n2cc(-c3ccccc3NCc3ccc4c(c3)OCO4)nn2)c1`, the inhibition in [1], in experiment [2], in experiment [4], in experiment [5], in experiment [6] and in [7] was below 30% each time. Besides, the inhibition in experiment [10], in experiment [11], in [12], in [13], in [14] and in experiment [15] was below 30% each time. The inhibition in experiment [16], in experiment [17], in experiment [18], in experiment [19], in experiment [20] and in [21] was below 30% in each case. Besides, the IC50 in experiment [3], in experiment [8] and in experiment [9] was above 10 µM throughout.
With `c1ccc(-c2cn(-c3ccc4[nH]ncc4c3)nn2)c(NCc2ccncc2)c1`, the inhibition in experiment [1], in [2], in experiment [4], in experiment [5], in experiment [6] and in [7] was below 30% throughout. The inhibition in [10], in [11], in [12], in experiment [13], in experiment [14] and in experiment [15] was below 30% throughout. Besides, the inhibition in experiment [16], in [17], in experiment [18], in [19], in [20] and in experiment [21] was below 30% in each case. Besides, the IC50 is 2.33 µM in [3], 0.68 µM in [8] and 0.65 µM in experiment [9].
Turning to `Clc1cccc(-n2cc(-c3ccccc3NCc3cccnc3)nn2)c1`, the inhibition in [1], in [2], in experiment [4], in [5], in experiment [6] and in [7] was below 30% in each case. Further, the inhibition in experiment [10], in experiment [11], in experiment [12], in [13], in experiment [14] and in experiment [15] was below 30% each time. For the same compound, the inhibition in experiment [16], in experiment [17], in experiment [18], in experiment [19], in [20] and in experiment [21] was below 30% in each case. The IC50 in [3] was above 10 µM; in experiment [8], 4.23 µM; in [9], above 10 µM.
Regarding `FC(F)(F)c1ccc(-n2cc(-c3ccccc3NCc3ccncc3)nn2)cc1`, the inhibition in experiment [1], in [2], in [4], in experiment [5], in [6] and in [7] was below 30% throughout. The inhibition in experiment [10], in experiment [11], in experiment [12], in experiment [13], in [14] and in experiment [15] was below 30% each time. Besides, the inhibition in experiment [16], in experiment [17], in experiment [18], in [19], in experiment [20] and in experiment [21] was below 30% each time. Also, the concentration for half-maximal inhibition (IC50) in experiment [3] worked out at 1.92 µM; in experiment [8], 0.59 µM; in experiment [9], 0.66 µM.
Take `FC(F)(F)c1cccc(-n2cc(-c3ccccc3NCc3ccccn3)nn2)c1`: the inhibition in experiment [1], in experiment [2], in experiment [4], in [5], in [6] and in experiment [7] was below 30% in each case. Moreover, the inhibition in experiment [10], in experiment [11], in experiment [12], in experiment [13], in [14] and in experiment [15] was below 30% each time. The inhibition in [16], in [17], in experiment [18], in [19], in experiment [20] and in experiment [21] was below 30% each time. The IC50 in experiment [3], in [8] and in [9] was above 10 µM each time.
Turning to `FC(F)(F)Oc1ccc(-n2cc(-c3ccccc3NCc3ccncc3)nn2)cc1`, the inhibition in experiment [1], in experiment [2], in experiment [4], in experiment [5], in experiment [6] and in [7] was below 30% each time. Also, the inhibition in experiment [10], in experiment [11], in [12], in [13], in [14] and in experiment [15] was below 30% throughout. The inhibition in [16], in experiment [17], in experiment [18], in [19], in experiment [20] and in experiment [21] was below 30% each time. Besides, the IC50 is 3.11 µM in [3], 1.22 µM in [8] and 1.13 µM in experiment [9].
Regarding `FC(F)(F)c1cccc(-n2cc(-c3ccccc3NCc3cccnc3)nn2)c1`, the inhibition in [1], in experiment [2], in [4], in experiment [5], in experiment [6] and in experiment [7] was below 30% throughout. Besides, the inhibition in experiment [10], in [11], in [12], in experiment [13], in experiment [14] and in experiment [15] was below 30% each time. The inhibition in experiment [16], in experiment [17], in experiment [18], in [19], in experiment [20] and in [21] was below 30% throughout. The half-maximal inhibitory concentration (IC50) in [3], in experiment [8] and in [9] was above 10 µM each time.
